From PubChem
This is a sample that favours compounds with a hit; in the whole collection about 2% have one here.
eIF4E-4G inh – eIF4E/eIF4G interaction inhibition in translation initiation; inhibition, % at 21.7 µM; P63073+Q04637; TR-FRET eIF4E-eIF4GI(517-606) binding, 2 h; 220,000 compounds, 0.37% hits;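 further: 0% = full FRET control wells and 100% = background wells lacking eIF4GI fragment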
p47phox inh – p47phox (human) inhibition. inhibition, % at 24.7 µM. AID 1274. p47phox/p22phox peptide binding, fluorescence polarization, 2 h. 220,000 compounds, 0.53% hits. P14598;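 further: 0% = p47phox with labelled peptide and 100% = labelled peptide alone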
Hck-Nef inh – blocks Nef-activated human Hck kinase; Recombinant Hck-YEEI plus Nef, Z-Lyte FRET kinase assay; inhibition, % at 20 µM; P08631; 220,000 compounds, 0.68% hits;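 active means Hck-Nef kinase inhibition above about 50%, limit read from the data; inactive means inhibition below that limit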;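 further: 0% = DMSO with Hck plus Nef and 100% = Hck alone without Nef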
Diaphorase act – diaphorase activation or chemical reduction counter-screen. Diaphorase/resazurin coupled assay, resorufin fluorescence, 16 min; active compounds read high; 1 = vehicle wells, 0 = NADH-free wells. activation factor at 20 µM. 190,000 compounds, 0.005% hits;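 active means diaphorase activity raised at least twofold by the compound at 20 µM; inactive means activation factor below 2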
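Test system: Clostridium kluyveri diaphorase, purified enzyme; input: enzyme 0.07 U/mL final; buffer or medium: 50 mM HEPES pH 7.4 with 4.542 mM MgCl2, 0.005% Tween 20; also added: 0.114 mM NADH and 0.1 mM resazurin, final amounts; schedule: 16 min enzyme reaction, ambient temperature; technique: fluorescence of resorufin, 544 nm excitation, 590 nm emission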
14-3-3 Bad inh – disrupts binding of bovine 14-3-3 zeta to phospho-Bad peptide. TR-FRET 14-3-3zeta/Dy647-pBad peptide displacement, 1 h. inhibition, % at 21.7 µM. 220,000 compounds, 0.71% hits. AID 781;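 active means inhibition above about 70%, limit read from the data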;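 further: 0% = full 14-3-3 plus peptide FRET controls and 100% = background without 14-3-3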
Target sequence (P63103 whole entry, looked up): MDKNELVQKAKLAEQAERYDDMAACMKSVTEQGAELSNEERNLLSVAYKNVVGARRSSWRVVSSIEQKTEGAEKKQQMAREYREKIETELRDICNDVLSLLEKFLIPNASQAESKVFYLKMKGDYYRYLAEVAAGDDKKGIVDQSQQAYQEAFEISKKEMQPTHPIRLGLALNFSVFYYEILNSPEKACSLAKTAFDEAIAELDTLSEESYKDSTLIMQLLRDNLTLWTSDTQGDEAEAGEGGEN
The depositor's hits bear a star; / = no result shown; [ ] = another dose, or the depositor's remark.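 How the source made its calls, unless noted: active means inhibition above about 30% (limit read from the data); inactive means the rest.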

SMILES	eIF4E-4G inh	p47phox inh	Hck-Nef inh	Diaphorase act	14-3-3 Bad inh
O=C(c1ccco1)N1CCN(C(c2ccc(Cl)cc2)c2nnnn2CC2CCCO2)CC1 (configuration not stated)	-3	-10	2	1.1	81*
COc1ccc2[nH]c3c4c(ccc3c2c1)C(=O)C=CC4=O	18	31*	6	/	26
CCOc1ccc(CCNS(=O)(=O)c2cnc[nH]2)cc1OCC	-3	62*	-4	0.9	3
COC(=O)C1(Cc2ccc(O)c(CC3OC3(C)C)c2)OC(=O)C(O)=C1c1ccc(O)cc1 (configuration not stated)	96*	-7	30	/	3
CCCCNC(=O)CSc1nc(COc2ccccc2)nc2ccccc12	2	-11	14	0.7	-20
O=C(N/N=C/c1ccc([N+](=O)[O-])o1)c1cc2ccccc2o1	1	-24	14	/	3
COc1ccc(CCN(C)C(=O)CSc2nnnn2C)cc1OC	-2	4	26	1.1	-11
O=c1c2ccccc2nc2c3ccccc3cnn12	7	-4	19	0.9	80*
CC(=O)Nc1ccc(S(=O)(=O)C(C#N)c2nc3ccccc3nc2NCCCO)cc1 (configuration not stated)	2	-6	165*	/	-4
O=[N+]([O-])c1cc(C(F)(F)F)cc([N+](=O)[O-])c1Sc1n[nH]c(C(F)(F)F)n1	3	-12	3	/	-4
Cc1ccc(Cl)cc1Nc1nc(-c2sc(NC(=O)c3ccco3)nc2C)cs1	-4	-40	3	0.7	4
CCOc1cc(CNCCc2ccc(S(N)(=O)=O)cc2)cc(Cl)c1OCc1ccccc1	4	79*	1	0.9	9
CN1c2ccccc2N(C)C1(C)c1ccccc1	42*[fluorescence artefact?]	70*	11	0.8	19
Cc1cccn2c(=O)c3cc(C(=O)N4CCCc5ccccc54)n(C)c3nc12	/	/	13	/	/
Nc1[nH]nc2ncc3cc4ccccc4nc3c12	-1	-7	67*	0.5	-8
O=C(NC1CC1)C1=C[C@@H](C2CC2)C[C@@H](OCc2ccc(CO)cc2)O1	34*	-11	24	/	1
Nc1ccc(-n2nnnc2-c2ccco2)cc1	6	59*	0	0.9	-3
COc1ccc(C(=O)NNC(=O)c2ccccn2)cc1	9	0	1	0.8	11
S=c1[nH]nc(-c2ccncc2)n1/N=C/c1cn(-c2ccccc2)nc1-c1ccccc1	7	-9	-13	/	-2
O=C(O)/C=C/C(=O)NCc1csc2ccccc12	2	5	-4	/	3
CCN(C(=O)C1CCCCC1)c1nnc(-c2cccnc2)s1	1	-3	0	0.9	77*
Cc1onc(-c2c(Cl)cccc2Cl)c1-c1nc2cc(Cl)ccc2c(=O)o1	5	-4	10	/	3
COCCCNC(=S)NNC(=O)c1ccc(S(=O)(=O)N2CCC(C)CC2)cc1	-4	-12	17	1	-14
CC(=O)c1cnn(-c2c(Cl)cc(Cl)cc2Cl)c1C	-3	0	-9	/	6
CC(C)c1cccc(OCCCCN(C)C)c1	1	0	3	0.8	0
SMILES	eIF4E-4G inh	p47phox inh	Hck-Nef inh	Diaphorase act	14-3-3 Bad inh
Cc1ccc(Nc2ncnc3c2oc2ccccc23)cc1	-5	-19	-17	0.8	72*
CC(C)C(=O)Nc1ccc(NC(=O)c2cccc(F)c2)cn1	0	-15	1	0.8	76*
CCOC(=O)c1ccc(Cl)c(S(=O)(=O)N2CCCC2)c1	0	-5	10	0.9	-3
CCOC(=O)c1cnn(C(=O)c2ccccc2)c1N	45*[fluorescence artefact?]	-3	-7	0.8	10
COCCCNC(=O)c1c(N)n(/N=C/c2ccccn2)c2nc3ccccc3nc12	/	/	10	0.9	/
Nc1cccc(-c2nc3ccc(N)cc3s2)c1	-16	-9	14	0.8	-18
CCOC(=O)N1CCc2c(sc(NC(=O)CN(CC)CC)c2C#N)C1	-4	-4	10	/	-3
CC1CC2OC(=O)C3(C)CCCC(C)(C23)C1(O)CCc1ccoc1 (configuration not stated)	2	-3	5	/	2
Cc1cccc(-n2c(C)cc(/C=C3/C(=N)N4C(c5ccccc5)=CSC4=NC3=O)c2C)c1	-1	-119	3	0.9	-6
COc1cccc(-c2nc(C(N)=O)c3[nH]c(=O)n(-c4cccc(Cl)c4)c3n2)c1OC	7	-10	0	0.9	7
c1ccc(Cc2nn3c(COc4ccccc4)nnc3s2)cc1	15	0	0	0.9	21
COC(=O)c1ccc2c(=O)n(Cc3ccco3)c(SCC(=O)Nc3ccccc3Cl)nc2c1	-30	46*	22	0.9	11
CN(CCC#N)C(=O)CC1(Cc2ccccc2)CCOC(C)(C)C1 (configuration not stated)	-2	11	14	/	6
CCCn1c(SCC(=O)C(C)(C)C)nc2ccccc21	1	-6	16	0.8	11
CCOC(=O)C(Cc1ccccc1)c1ccnc2nc(N)nn12 (configuration not stated)	2	-1	-2	1	5
CCCCn1c(NS(=O)(=O)c2ccccc2)c(S(=O)(=O)c2ccc(C)cc2)c2nc3ccccc3nc21	6	-12	66*	0.6	15
c1ccc(COc2ccc(OCCCn3cncn3)cc2)cc1	-2	9	5	1	-8
C=CCNCCOCCOc1ccc(C)cc1[N+](=O)[O-]	2	-13	1	0.8	75*
Cc1ccc(CSc2nnc(C)c(=O)[nH]2)cc1	2	67*	2	1	-6
CCc1nc(NCc2ccc3c(c2)OCO3)c2oc3ccccc3c2n1	8	-16	1	0.8	66
O=[N+]([O-])c1ccc(Cl)c(S(=O)(=O)n2ccnc2)c1	-2	-9	13	/	3
CC(=O)C1=C(O)C(=O)N(c2cccnc2)C1c1ccc(Cl)cc1 (configuration not stated)	6	-3	-3	0.8	83*
O=C(Nc1ccc2oc(=O)ccc2c1)c1cc2ccccc2o1	-4	32*	-4	0.9	10
Cc1cccc(C(=O)O/N=C2\CCSc3ccc(C)cc32)c1	5	94*	-1	0.8	27
O=C(Nc1cccc(C(=O)O)c1)/C(=C\c1ccccc1)NC(=O)c1cccc2ccccc12	-3	122*	1	0.8	-10
CCCCn1c(NC(=O)c2ccc(Br)o2)c(S(=O)(=O)c2ccccc2)c2nc3ccccc3nc21	17	-20	84*	0.8	36
CN1C(=O)N(C)C2(c3ccccc3)NC(=O)NC12c1ccccc1 (configuration not stated)	3	-8	1	0.9	-6
Cc1ccc(S(=O)(=O)c2c(N)n(CCCO)c3nc4ccccc4nc23)cc1	-11	-8	81*	0.8	15
